Source: ChEMBL document CHEMBL4330146, “Identification of α-Glucosidase Inhibitors in Machilus litseifolia by Combined Use of High-Resolution α-Glucosidase Inhibition Profiling and HPLC-PDA-HRMS-SPE-NMR” (J Nat Prod, 2019)

Assay: Inhibition of yeast alpha-glucosidase pre-incubated for 10 mins followed by pNPG substrate addition and measured every 30 secs for 35 mins
Parameters: species or system Saccharomyces cerevisiae
Summary of the method: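 S. cerevisiae α-glucosidase (enzyme solution 2.0 U/mL) in 100 mM phosphate buffer, pH 7.5, with NaN3. Serial DMSO dilutions, nine concentrations, in triplicate. Preincubated 10 min at 28 °C, then p-NPG added (substrate solution 10 mM). A405 read every 30 s for 35 min. Inhibition taken from rate slope versus enzyme–substrate blanks; IC50 from three-parameter curve fit.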

Row | IC50 | SMILES
1 | 26.9 µM | COc1ccc(-c2oc3cc(O)cc(O)c3c(=O)c2O[C@@H]2O[C@@H](C)[C@H](OC(=O)/C=C/c3ccc(O)cc3)[C@@H](O)[C@H]2OC(=O)/C=C/c2ccc(O)cc2)cc1
2 | 10.1 µM | COc1ccc(-c2oc3cc(O)cc(O)c3c(=O)c2O[C@@H]2O[C@@H](C)[C@H](OC(=O)/C=C/c3ccc(O)cc3)[C@@H](O)[C@H]2OC(=O)/C=C\c2ccc(O)cc2)cc1
3 | 28.2 µM | COc1ccc(-c2oc3cc(O)cc(O)c3c(=O)c2O[C@@H]2O[C@@H](C)[C@H](OC(=O)/C=C\c3ccc(O)cc3)[C@@H](O)[C@H]2OC(=O)/C=C/c2ccc(O)cc2)cc1O
4 | 16.1 µM | C[C@@H]1O[C@@H](Oc2c(-c3ccc(O)cc3)oc3cc(O)cc(O)c3c2=O)[C@H](OC(=O)/C=C/c2ccc(O)cc2)[C@H](O)[C@H]1OC(=O)/C=C\c1ccc(O)cc1
5 | 266 µM | C[C@H]1O[C@H](O[C@H]2[C@H](O)[C@@H](O)[C@@H](O[C@H]3[C@H](O)[C@@H](O)C(O)O[C@@H]3CO)O[C@@H]2CO)[C@H](O)[C@@H](O)[C@@H]1N[C@H]1C=C(CO)[C@@H](O)[C@H](O)[C@H]1O (some centres undefined) [ACARBOSE]
6 | 35.3 µM | C[C@@H]1O[C@@H](Oc2c(-c3ccc(O)cc3)oc3cc(O)cc(O)c3c2=O)[C@H](OC(=O)/C=C\c2ccc(O)cc2)[C@H](O)[C@H]1OC(=O)/C=C/c1ccc(O)cc1
7 | 5.9 µM | COc1ccc(-c2oc3cc(O)cc(O)c3c(=O)c2O[C@@H]2O[C@@H](C)[C@H](OC(=O)/C=C\c3ccc(O)cc3)[C@@H](O)[C@H]2OC(=O)/C=C\c2ccc(O)cc2)cc1
8 | 12.9 µM | C[C@@H]1O[C@@H](Oc2c(-c3ccc(O)cc3)oc3cc(O)cc(O)c3c2=O)[C@H](OC(=O)/C=C/c2ccc(O)cc2)[C@H](O)[C@H]1OC(=O)/C=C/c1ccc(O)cc1
9 | 6.8 µM | COc1ccc(-c2oc3cc(O)cc(O)c3c(=O)c2O[C@@H]2O[C@@H](C)[C@H](OC(=O)/C=C\c3ccc(O)cc3)[C@@H](O)[C@H]2OC(=O)/C=C/c2ccc(O)cc2)cc1
